The results in this text go back to PubChem BioAssay AID743238 (Broad Institute, 2013).

About 200 (0.056%) of roughly 360,000 compounds were called active.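 How the source made its calls: active means mean normalized replicate activation at least 10% and every replicate at or above 10%; inconclusive means only one of the two criteria met; inactive means mean below 10% and not all replicates reach 10%.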 Only a selection was taken, and actives are over-represented in it overall.

This test is described as follows: activators of inactive X chromosome reactivation, primary screen, imaging, XiGFP fibroblasts, GFP high-content imaging, set 2 (AID 743238).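 Further: 0% = median of on-plate neutral control wells and 100% = ellipticine 6 µM median.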 The settings on record: XiGFP mouse fibroblasts, % GFP-positive cells imaging, 3 d; at 7.58 µM; hits give high values; cells co-treated with 5-aza-dC sensitizer; scaled so ellipticine positive control = 100%. The gist of the method:
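assay system = SV40-immortalized XiGFP fibroblast cells, line 68-5-11 | buffer or medium = DMEM plus 5-aza-dC sensitizer | doses = single-point pinned compound dosing | times = 3-day compound exposure, then 15 min fixation at room temperature | benchmarks = positive control ellipticine, 6 µM final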
As to `C[C@@H]1CN([C@@H](C)CO)C(=O)c2cc(C#CC3CCCCC3)cnc2O[C@@H]1CN(C)Cc1cncnc1`, the activation is -1.05% (inactive). For `C[C@H](CO)N1C[C@H](C)[C@@H](CN(C)S(C)(=O)=O)Oc2ccc(NC(=O)Nc3ccc4c(c3)OCO4)cc2CC1=O` the value was 0.005% (inactive).

Regarding `C[C@H](O)C#Cc1ccc2c(c1)O[C@H](CN(C)Cc1ccccn1)[C@@H](C)CN([C@@H](C)CO)S2(=O)=O`, the activation is -0.095% (inactive).

For the compound `CC(C)C#Cc1cnc2c(c1)C(=O)N([C@@H](C)CO)C[C@@H](C)[C@H](CN(C)C(=O)CCN1CCCCC1)O2`, the activation is 0.409% (inactive). For `COc1ccc(S(=O)(=O)Nc2ccc3c(c2)C(=O)N([C@@H](C)CO)C[C@H](C)[C@@H](CN(C)C(=O)c2ccccc2)OCCCC[C@H](C)O3)cc1` the value was 0.072% (inactive); for `C[C@@H](NC(=O)C[C@H]1CC[C@H]2[C@H](COc3ccc(NS(=O)(=O)c4ccc(Cl)cc4)cc3C(=O)N2C)O1)c1ccccc1`, -0.013% (inactive); for `N#C[C@@H]1[C@H](c2ccccc2-c2cccc(F)c2)[C@@H](CO)N1C(=O)C1CCCC1`, 0.007% (inactive). `CNc1cncc(-c2cccc(C(=O)N3CCOCC3)c2)n1`: the activation was 0.023% (inactive).

On to `O=C(Nc1cccc(C(=O)O)c1)/C(=C\c1ccccc1)NC(=O)c1ccc(Br)o1`, for which the activation was 97.3% (active). For `CO[C@@H]1CN(C)C(=O)c2cc(NC(=O)Nc3ccccc3F)ccc2OC[C@H](C)NC[C@H]1C` the value was -0.018% (inactive); for `C[C@@H]1CCCCO[C@H](CN(C)Cc2ccc3c(c2)OCO3)[C@H](C)CN([C@@H](C)CO)C(=O)c2cc(NS(=O)(=O)c3cccs3)ccc2O1`, -0.019% (inactive); for `COc1ccc(NC(=O)Nc2ccc3c(c2)CC(=O)N([C@@H](C)CO)C[C@@H](C)[C@H](CN(C)C(=O)NC2CCCCC2)O3)cc1`, -0.248% (inactive). For `CCOC(=O)c1sc2nc(C)nc(SCC(N)=O)c2c1C` the value was -0.02% (inactive); for `C[C@@H](NC(=O)C[C@H]1C[C@@H]2c3cc(NC(=O)Nc4ccccc4F)ccc3O[C@@H]2[C@H](CO)O1)c1ccccc1`, 0.315% (inactive). For `C[C@@H]1CCCCO[C@H](CN(C)Cc2ccncc2)[C@@H](C)CN([C@H](C)CO)C(=O)c2cc(NS(C)(=O)=O)ccc2O1` the value was -0.0215% (inactive); for `O=C(NCCc1c[nH]c2ccccc12)c1cc2ccccc2oc1=O`, -0.0325% (inactive).

`COCC(=O)Nc1ccc2c(c1)C(=O)N(C)[C@@H]1CC[C@H](CC(=O)NCC3CC3)O[C@H]1CO2`: the activation was 0.286% (inactive). `CCN1/C(=C\c2ccc3ccccc3[n+]2CC)Sc2cc(C)ccc21`: the activation is 415% (active). Regarding `C[C@@H]1CN([C@@H](C)CO)S(=O)(=O)c2ccc(Br)cc2O[C@@H]1CN(C)C(=O)CN(C)C`, the activation is 0.922% (inactive). For `O=C(C[C@@H]1CC[C@@H](NS(=O)(=O)c2ccc(F)cc2)[C@H](CO)O1)NCc1ccc(Cl)c(Cl)c1` the value was 0.0265% (inactive).

On to `O=C(C[C@H]1C=C[C@@H](NC(=O)Nc2cc(F)ccc2F)[C@@H](CO)O1)NCc1ccc2c(c1)OCO2`, for which the activation is 0.137% (inactive). `Cc1c(/C=N\NC(=O)c2cc3ccccc3o2)c2ccccc2n1C`: the activation was 16.6% (active). For `COc1ccc2c3c([nH]c2c1)[C@@H](CO)N(C(C)=O)CC31CCN(Cc2ccccc2Cl)CC1` the value was 0.131% (inactive); for `COc1ccc(NC(=O)N(C)C[C@H]2Oc3c(NC(=O)Nc4cccc5ccccc45)cccc3C(=O)N([C@@H](C)CO)C[C@H]2C)cc1`, -0.612% (inactive); for `CCCC(=O)N1CCC2(CC1)CN[C@H](CO)c1[nH]c3cc(OC)ccc3c12`, -0.018% (inactive).

Regarding `O=C(C[C@@H]1CC[C@H](NS(=O)(=O)c2ccc(F)cc2)[C@@H](CO)O1)NCc1ccccc1F`, the activation was -0.283% (inactive).

Consider `O=C(NC1CCCC1)N1CC(=O)N2[C@H](C1)[C@H](c1ccc(/C=C/c3ccccc3)cc1)[C@@H]2CO`, for which the activation was 0.335% (inactive).

As for `C[C@@H](NC(=O)[C@H]1[C@H](CO)[C@H]2Cn3c(cccc3=O)[C@@H]1N2Cc1cccnc1)c1ccccc1`, the activation was 0.133% (inactive). `C[C@H]1CCCCO[C@@H](CN(C)C(=O)Nc2ccccc2)[C@@H](C)CN([C@@H](C)CO)C(=O)c2cc(NC(=O)CCC(F)(F)F)ccc2O1`: the activation is 0.045% (inactive). For `Cc1ccccc1CN(C)C[C@H]1OCc2cn(nn2)CCCC(=O)N([C@@H](C)CO)C[C@H]1C` the value was 0.238% (inactive); for `CC=Cc1ccc2n(c1=O)C[C@@H]1[C@@H](CO)[C@H](C(=O)NC3CCCC3)[C@H]2N1C(=O)c1cnccn1` (mixture of isomers), 0.002% (inactive). With `O=C(NC(Cc1ccc(O)cc1)C(=O)O)/C(=C/c1ccccc1)NC(=O)c1ccccc1` (stereo not given), the activation is 0.249% (inactive). For `CC[C@@H]1CC=CC[C@H](C)Oc2ccccc2C(=O)N(C)[C@H](Cc2ccccc2)C(=O)N1` (mixture of isomers) the value was 0.007% (inactive); for `C[C@H]1CN([C@@H](C)CO)C(=O)c2ccccc2-c2ccccc2CO[C@H]1CN(C)Cc1ccc(-c2ccccc2)cc1`, 0.132% (inactive). For `COc1ccc2c3c(n(C)c2c1)[C@@H](CO)N(C(C)=O)CC31CCN(Cc2ccc(Cl)cc2)CC1` the value was 0.225% (inactive); for `COCC#Cc1ccc([C@@H]2[C@@H](CO)N3C(=O)CN(C(=O)Nc4cc(F)ccc4F)C[C@@H]23)cc1`, 0.227% (inactive). On to `CC(=O)N(C)C[C@H]1Oc2ncc(C#Cc3ccc(F)cc3)cc2C(=O)N([C@H](C)CO)C[C@@H]1C`, for which the activation was -1.15% (inactive). For `CO[C@H]1CN(C)C(=O)c2cc(NC(=O)C3CC3)ccc2OC[C@@H](C)NC[C@H]1C` the value was 0.168% (inactive); for `C[C@@H]1CN([C@@H](C)CO)C(=O)Cc2cc(NC(=O)C3CC3)ccc2O[C@H]1CN(C)C(=O)NC1CCCCC1`, -0.834% (inactive); for `O=C(C[C@@H]1CC[C@@H](NC(=O)c2ccc3c(c2)OCO3)[C@H](CO)O1)NCc1ccc(F)cc1`, 0.149% (inactive).

As for `CO[C@@H]1CN(C)C(=O)c2cc(NC(=O)C3CCCC3)ccc2OC[C@@H](C)N(C(=O)Nc2ccc(C(F)(F)F)cc2)C[C@H]1C`, the activation was 0.0025% (inactive). Regarding `C[C@@H]1CN([C@H](C)CO)C(=O)c2cc(NC(=O)CCCCCC(=O)Nc3ccccc3N)ccc2O[C@@H]1CN(C)S(=O)(=O)c1ccc(Cl)cc1`, the activation was -0.749% (inactive).

Take `C[C@H](CO)N1C[C@H](C)[C@H](CN(C)C(=O)c2ccncc2)Oc2cc(C#CC3(O)CCCC3)ccc2S1(=O)=O`: the activation was 0.469% (inactive). For `O=C(C[C@H]1C=C[C@@H](NC(=O)CC2CC2)[C@H](CO)O1)NCc1ccc(-c2ccccc2)cc1` the value was 0.158% (inactive); for `C[C@H]1CN([C@@H](C)CO)C(=O)c2cccc(NC(=O)CCCCCC(=O)Nc3ccccc3N)c2O[C@@H]1CN(C)C(=O)NC1CCCCC1`, -1.38% (inactive). With `O=C(C[C@@H]1CC[C@H]2[C@@H](COC[C@@H](O)CN2S(=O)(=O)c2cccc(F)c2)O1)NCCCN1CCOCC1`, the activation is -0.0535% (inactive). For `C[C@H](CO)N1C[C@H](C)[C@H](CN(C)Cc2ccc(C(=O)Nc3ccccc3N)cc2)Oc2ccc(NC(=O)Nc3ccccc3)cc2CC1=O` the value was 0.0505% (inactive). For `Cc1noc(C)c1NC(=O)Nc1ccc2c(c1)C(=O)N([C@H](C)CO)C[C@@H](C)[C@H](CN(C)C(=O)Nc1cccc3ccccc13)OCCCC[C@@H](C)O2` the value was 0.305% (inactive). As for `COc1ccc(N2C(=O)C3CCCN3C2c2cccc(OC)c2)cc1` (stereo not given), the activation was 12.3% (active).

With `C[C@H]1CCCCO[C@H](CN(C)C(=O)Nc2ccc(F)cc2)[C@@H](C)CN([C@@H](C)CO)C(=O)c2cc(NC(=O)CCC(F)(F)F)ccc2O1`, the activation is -0.105% (inactive). For `COc1ccc(S(=O)(=O)Nc2ccc3c(c2)CC(=O)N([C@@H](C)CO)C[C@@H](C)[C@H](CN(C)S(=O)(=O)c2ccccc2)O3)cc1` the value was 0.178% (inactive); for `C[C@@H]1CN([C@@H](C)CO)C(=O)c2cc(NS(=O)(=O)c3ccc(F)cc3)ccc2O[C@@H]1CN(C)C(=O)NC1CCCCC1`, 0.0955% (inactive); for `CCCN(C)C[C@@H]1Oc2ncc(C#Cc3ccccc3)cc2C(=O)N([C@H](C)CO)C[C@@H]1C`, -0.009% (inactive). For `O=C(C1CCCC1)N1CC(=O)N2[C@@H](CO)[C@@H](c3ccc(-c4cccnc4)cc3)[C@@H]2C1` the value was 0.207% (inactive); for `COc1ccc(N2C(=O)C3CCCN3C2c2cc(OC)c(OC)cc2OC)cc1` (stereo not given), 0% (inactive).

Take `O=C(c1ccc(F)cc1)N1CC(=O)N2[C@@H](CO)[C@H](c3ccc(C4=CCCC4)cc3)[C@@H]2C1`: the activation was 0.604% (inactive).

On to `COc1ccc(NC(=O)N(C)C[C@@H]2OCCCC[C@H](C)Oc3ccc(NS(=O)(=O)c4c(C)noc4C)cc3C(=O)N([C@@H](C)CO)C[C@@H]2C)cc1`, for which the activation was 0.115% (inactive).

`C[C@@H]1CCCCO[C@@H](CN(C)Cc2ccncc2)[C@@H](C)CN([C@H](C)CO)C(=O)c2cc(NS(=O)(=O)c3cccs3)ccc2O1`: the activation is 0.415% (inactive). For `C[C@H](CO)N1C[C@H](C)[C@H](CN(C)S(=O)(=O)c2ccc(Cl)cc2)Oc2ccc(NC(=O)C3CCCCC3)cc2C1=O` the value was -0.051% (inactive); for `CCCNC(=O)N1CC(=O)N2[C@H](C1)[C@@H](c1ccc(C#Cc3ccccc3)cc1)[C@@H]2CO`, -0.0025% (inactive).

Consider `CC(C)CC#Cc1cnc2c(c1)C(=O)N([C@H](C)CO)C[C@H](C)[C@H](CN(C)CC1CCOCC1)O2`, for which the activation is 0.516% (inactive).

Turning to `C[C@@H]1CCCCO[C@@H](CN(C)C(=O)CCCN(C)C)[C@@H](C)CN([C@H](C)CO)C(=O)c2cc(NC(=O)Nc3ccc(F)cc3)ccc2O1`, the activation was 0.229% (inactive). For `COc1cccc(S(=O)(=O)N[C@H]2C=C[C@H](CC(=O)NC3Cc4ccccc4C3)O[C@H]2CO)c1` the value was 0.645% (inactive); for `COc1ccc2c3c(n(C)c2c1)[C@@H](CO)N(Cc1ccccc1F)CC31CCN(C(=O)C2CCOCC2)CC1`, -0.019% (inactive). Take `CN(C)CC(=O)N[C@@H]1CC[C@H](CC(=O)O)O[C@H]1CO`: the activation was -0.0755% (inactive).
